Where a SMILES comes first, the peptide text is derived from it. [ ]: non-standard residue; d: D form.
Columns and labels:
[1] = In vitro Natural Killer cell activity (Activation of murine splenocyte NK cells by its ability to lyze YAC-1 target cells in chromium release assay) relative to interleukin 2 at 10E-4 to 10E-12 M conc; Range 41-60%; type: functional, Mus musculus
Procedure, shortened: (§1)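 Spleens from female C57BL/6 (H-2b) mice, 6–8 weeks old, homogenized in RPMI 1640 with 10% FCS and 2 mM L-glutamine. Mononuclear cells isolated on a Lympholyte M gradient (800g, 20 min), washed in PBS, viability checked by trypan blue. 5×10^5 splenocytes with compound incubated 4 h with 5×10^3 51Cr-labelled YAC-1 cells; % specific lysis from released chromium. Compounds tested at 10^-4–10^-12 M. Peak activity scored relative to IL 2 (100%) in 20% bands. Actives run 2–5 times, inactives once.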

[2] = In vitro Natural Killer cell activity (Activation of murine splenocyte NK cells by its ability to lyze YAC-1 target cells in chromium release assay) relative to interleukin 2 at 10E-4 to 10E-12 M conc.; type: functional, Mus musculus; procedure, shortened: as §1
[3] = species on record: Mus musculus; test: Peak or the range of peak activity relative to positive IL 2 control; Range 10e-12-10e-6; type: functional; procedure, shortened: as §1
[4] = In vitro Natural Killer cell activity (Activation of murine splenocyte NK cells by its ability to lyze YAC-1 target cells in chromium release assay) relative to interleukin 2 at 10E-4 to 10E-12 M conc; Range […]; type: functional, Mus musculus; procedure, shortened: as §1
[5] = In vitro Natural Killer cell activity (Activation of murine splenocyte NK cells by its ability to lyze YAC-1 target cells in chromium release assay) relative to interleukin 2; Range 0-20%; type: functional, Mus musculus; procedure, shortened: as §1
[6] = In vitro Natural Killer cell activity (Activation of murine splenocyte NK cells by its ability to lyze YAC-1 target cells in chromium release assay) relative to interleukin 2 at 10e-4; Range 101-120%
[7] = species on record: Mus musculus; test: Peak or the range of peak activity relative to positive IL 2 control; Range 10e-12-10e-4; type: functional; procedure, shortened: as §1
[8] = In vitro Natural Killer cell activity (Activation of murine splenocyte NK cells by its ability to lyze YAC-1 target cells in chromium release assay) relative to interleukin 2 at 10E-4 to 10E-8 M conc; Range 21-40%; type: functional, Mus musculus; procedure, shortened: as §1
[9] = In vitro Natural Killer cell activity (Activation of murine splenocyte NK cells by its ability to lyze YAC-1 target cells in chromium release assay) relative to interleukin 2 at 10E-4 to 10E-12 M conc; Range 21-40%; type: functional, Mus musculus; procedure, shortened: as §1

## CC1OC(OCCCCCCNC(=O)[C@H](CCC(=O)O)NC(=O)[C@H](C)N)C(O)C(O)C1O (some centres not stated)
[1]
  Stimulation: 41%

## CC1OC(OCCCCCCNC(=O)[C@H](CCCN)NC(=O)[C@@H](C)N)C(O)C(O)C1O (some centres not stated)
[2]
  Stimulation: 0%

## C=CCn1c(=O)n([C@@H]2O[C@H](CO)[C@@H](O)[C@H]2O)c2nc(N)[nH]c(=O)c21 [LOXORIBINE]
[2]
  Stimulation: 0%

## CC1OC(OCCCCCCn2cnc3c(N(C)C)ncnc32)C(O)C(O)C1O (configuration not stated)
[3]
  Concentration: 10 pM
[4]
  Stimulation: 81%

## CC1OC(OCCCCCCNC(=O)CNC(=O)[C@@H](C)N)C(O)C(O)C1O (some centres not stated)
[2]
  Stimulation: 0%

## CC[C@@H](C)[C@H](N)C(=O)N1CCC[C@H]1C(=O)NCCCCCCOC1OC(C)C(O)C(O)C1O (some centres not stated)
[2]
  Stimulation: 0%

## C[C@@H](N)C(=O)N[C@@H](CCC(N)=O)C(=O)NCCCCCCCl
[5]
  Stimulation: 0%

## CC(C(=O)OCCCCCn1cnc2c(N(C)C)ncnc21)[C@H](C)CCCN=C(N)N (some centres not stated)
[2]
  Stimulation: 0%

## C[C@H](N)C(=O)N1CCC[C@H]1C(=O)NCCCCCCO
[5]
  Stimulation: 0%

## CN[C@H](C(=O)NCCCCCCOC1OC(C)C(O)C(O)C1O)c1ccc(C(=O)O)[nH]1 (some centres not stated)
[2]
  Stimulation: 0%

## CC1OC(OCCCCCCNC(=O)[C@H](CC(N)=O)NC(=O)[C@@H](C)N)C(O)C(O)C1O (some centres not stated)
[2]
  Stimulation: 0%

## C[C@@H](N)C(=O)N[C@@H](CCC(N)=O)C(=O)O (H-[dA]-Gln-OH)
[5]
  Stimulation: 0%

## C[C@@H](N)C(=O)N[C@@H](CCC(N)=O)C(=O)NCCCCCCN
[6]
  Stimulation: 101%

## CC1OC(OCCc2ccc(NC(=O)[C@H](CCC(N)=O)NC(=O)[C@@H](C)N)cc2)C(O)C(O)C1O (some centres not stated)
[2]
  Stimulation: 0%

## CC1OC(OCCCCCCNC(=O)[C@H](CCC(=O)O)NC(=O)[C@@H](C)N)C(O)C(O)C1O (some centres not stated)
[1]
  Stimulation: 41%
[7]
  Concentration: 10 pM

## NC(=O)CC[C@H](N)C(=O)NCCCCCCO
[5]
  Stimulation: 0%

## CC1OC(OCCCCCCNC(=O)CC[C@H](NC(=O)[C@H](CCC(N)=O)NC(=O)[C@@H](C)N)C(=O)NCCCCCCOC2OC(C)C(O)C(O)C2O)C(O)C(O)C1O (some centres not stated)
[5]
  Stimulation: 0%

## C[C@@H](N)C(=O)N[C@H]1CCC(=O)NC1=O
[2]
  Stimulation: 0%

## CC1OC(OCCCCCCCCCCCCNC(=O)[C@H](CCC(N)=O)NC(=O)[C@@H](C)N)C(O)C(O)C1O (some centres not stated)
[8]
  Stimulation: 21%

## CC1OC(OCCCCCCNC(=O)[C@H](CCCCNC(=O)[C@H](CCC(N)=O)NC(=O)[C@@H](C)N)NC(=O)[C@H](CCC(N)=O)NC(=O)[C@@H](C)N)C(O)C(O)C1O (some centres not stated)
[9]
  Stimulation: 21%
